Compound activity: PubChem, The Scripps Research Institute Molecular Screening Center
Hits are enriched below; roughly 3.9% of the tested compounds scored in any of these assays.
TAAR1 antagonist = human TAAR1 antagonists, primary screen, Fluo-8 calcium fluorescence, CHO RD-HGA16 cells. 1.5% of 360,000 active. Trace amine-associated receptor 1 (Homo sapiens), Q96RJ0. antagonist. inhibition, % at 3 µM;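 active = inhibition above a per-plate cutoff, the mean inhibition of test compounds on that plate plus 3 SD, cut at about 49% in these data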;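 note: 0% = DMSO plus EC80 beta-PEA response and 100% = DMSO alone without agonist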
Target sequence (Q96RJ0 whole entry, looked up): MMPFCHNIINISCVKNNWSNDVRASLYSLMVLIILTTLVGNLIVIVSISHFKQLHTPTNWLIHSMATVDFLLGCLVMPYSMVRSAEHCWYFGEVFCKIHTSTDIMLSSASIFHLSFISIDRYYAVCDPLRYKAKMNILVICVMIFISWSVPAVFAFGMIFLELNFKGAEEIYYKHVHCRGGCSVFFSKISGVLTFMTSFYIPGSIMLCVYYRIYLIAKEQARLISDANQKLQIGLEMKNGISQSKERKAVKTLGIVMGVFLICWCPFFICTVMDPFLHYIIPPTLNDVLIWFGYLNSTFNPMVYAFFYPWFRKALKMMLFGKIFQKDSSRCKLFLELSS
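Test system – hTAAR1-expressing CHO RD-HGA16 cells, Gα16-coupled · Also added – β-PEA at EC80 concentration, post-compound challenge · Compound – 3 µM, single point · Incubation – dye loading 75 min at 37 °C, then 30 min room temperature · Measured by – Fluo-8 intracellular calcium dye fluorescence, real-time kinetic reads · Benchmarks – vehicle and agonist controls · Replicates – singlicate, one well per test compound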
HTR2A ag = mouse Htr2a agonists via beta-arrestin recruitment, primary screen, cell-based, luminescence | CHO-K1 mHTR2A beta-arrestin complementation; percent of 30 µM serotonin response | activation, % at 7.6 µM | 0.66% of 360,000 active | AID 624169, 2012;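 active = activation above a run cutoff, the mean activation of all tested compounds plus 3 SD, cut at about 14% in these data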;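 note: 0% = plate median of compound wells and 100% = 30 µM serotonin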
M1 antag = human M1 muscarinic receptor antagonists, primary screen, CHO-K1 cells, Fluo-8 calcium fluorescence, 1536-well | Muscarinic acetylcholine receptor M1 (Homo sapiens), P11229 | CHO-K1 hM1, ACh EC80 antagonist | inhibition, % at 3 µM | 1.3% of 360,000 active | AID 588852, 2011;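 active = percent inhibition above its own plate's cutoff, namely the mean of that plate's compound wells plus 3 SD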;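 note: peak over basal fluorescence ratio during 140 s after agonist addition; 0% = ACh EC80 plus DMSO and 100% = DMSO alone without agonist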
CHRM1 PAM = human M1 muscarinic receptor positive allosteric modulators, primary screen, CHO-K1 cells, Fluo-8 calcium fluorescence, 1536-well; CHO-K1 hM1, ACh EC20; 0% = ACh EC20, 100% = maximal ACh; 0.088% of 360,000 active; activation, % at 3 µM; Muscarinic acetylcholine receptor M1 (Homo sapiens), P11229; AID 588819, 2011; in the data active = activation above about 19%, passing the limit was not always enough
TAAR1 ag = human TAAR1 agonists, primary screen, Fluo-8 calcium fluorescence, CHO RD-HGA16 cells. Trace amine-associated receptor 1 (Homo sapiens), Q96RJ0. vehicle wells 0%, saturating PEA agonist 100%. activation, % at 3 µM. 0.99% of 360,000 active. AID 624467, 2012;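 active = activation above the mean activation of all test compounds in the run plus 3 SD, cut at about 38% in these data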
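System: CHO-derived RD-HGA16 cells with stable Gα16 and human TAAR1. Times: 17-24 h plating, Fluo-8 75 min 37 °C, 30 min RT. Measured by: calcium-sensitive Fluo-8 signal, excitation 470-495, emission 515-575 nm. Read-out basis: % activation relative to PEA EC100 response. Control set: DMSO and PEA EC100. Repeats: no replicates (n 1).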
CHRM1 agonist = human M1 muscarinic receptor agonists, primary screen, Fluo-8 calcium fluorescence, CHO-K1 cells, HTS | Muscarinic acetylcholine receptor M1 (Homo sapiens), P11229 | CHO-K1 hM1, agonist mode; 0% DMSO, 100% acetylcholine EC100 | activation, % at 3 µM | 0.33% of 360,000 active | AID 588814, 2011;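 active = activation above the run's mean compound activation plus 3 SD, cut at about 16% in these data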;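 note: peak over basal fluorescence ratio within a 140 s kinetic read after compound addition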
* hit, by the source's call; / = no result shown; ! = a repeat was not active.

SMILES	TAAR1 antagonist	HTR2A ag	M1 antag	CHRM1 PAM	TAAR1 ag	CHRM1 agonist
Cc1ccc(Cl)cc1N1CCN(C(=O)C2CCN(S(=O)(=O)c3cccnc3)CC2)CC1	23	4	18	-7	13	2
C[C@@H]1ON(C)[C@H]2C[C@H]3c4cc(-c5ccc6c(c5)OCO6)ccc4CCN3C[C@@H]12	-11	/	/	/	0	/
O=C(Nc1ccccc1O)c1ccc2c(c1)C(=O)N(Cc1ccco1)C2=O	51*	7	16	-5	14	1
Cc1ccc(NC(=O)C2CCN(S(=O)(=O)c3cc([N+](=O)[O-])ccc3Cl)CC2)nc1	14	1	42*	-19	10	-2
N#CC1=C(N)SC(N)=C(C#N)C1Cc1ccccc1	38	0	0	-4	43*	6
COc1cccc(/C=C/C(=O)OCC(=O)c2c[nH]c3ccccc23)c1	39	6	0	-2	0	-3
OCCNc1nnc(-c2ccccc2)c(-c2ccccc2)n1	-3	-2	7	3	3	-2
COc1cc(CN2CCC(CO)(Cc3cccc(C(F)(F)F)c3)CC2)ccc1F	-17	7	2	-4	8	-4
O=C(N[C@@H](Cc1ccccc1)C(=O)OCc1ccccc1)c1nc[nH]c1C(=O)N1CCN(c2ccccc2)CC1	52*	-3	14	-6	12	-4
COc1ccc(-n2c(SC)nc3sc4c(c3c2=O)CCN(C)C4)cc1	-17	-9	70*	-2	1	-6
COc1ccc(C2=NOC(C(=O)NCc3cccs3)C2)cc1 (stereo not drawn)	9	-5	56*	7	-1	-2
CCOC(=O)c1oc2ccc(CNC3CCCCC3)c(Cl)c2c1C	-3	1	76*	-36	8	-11
O=c1oc2cc(O)ccc2cc1S(=O)(=O)c1ccccc1	-18	7	-10	8	7	-4
Cc1c(C(=O)NCc2cccc([N+](=O)[O-])c2)sc(=O)n1Cc1ccccc1F	28	-4	67*	-33	0	-9
C=CCN1C(=O)NC(c2ccc(OC)cc2)(C(F)(F)F)S/C1=C(\C#N)c1nnc(N2CCOCC2)n1-c1ccccc1 (stereo not drawn)	13	5	-8	5	9	19*
Cc1ccc(CNS(=O)(=O)CCNC(=O)c2ccc3c(c2)OCO3)cc1	-18	5	-22	10	0	1
CCc1ccccc1NC(=S)N(CCOC)C(C)c1ccco1 (stereo not drawn)	-14	8	-16	10	4	-1
COc1cccc(-c2ccc(NC(=O)C3CCCN(Cc4cccc(C)n4)C3)cc2)c1 (stereo not drawn)	29	-11	53*	-28	8	-5
Cc1cc(SCC(=O)Nc2cccc(S(=O)(=O)NC3=NCCCCC3)c2)nc2ccccc12	49*	-6	-16	5	11	-3
CCCC(C)c1nnc(NC(=O)C2CCCO2)s1 (stereo not drawn)	6	-1	55*	-27	4	-12
CCOc1ccc2nc(SCCNS(=O)(=O)c3ccccc3)sc2c1	60*	-2	-1	-4	7	-8
CCC(C)N(CCNC(=O)CC1Oc2ccc(C)cc2NC1=O)C1CCCCC1 (stereo not drawn)	-20	6	101*	-35	3	-14
Cn1c(=O)c2c(ncn2CC(COCc2ccccc2)OCc2ccccc2)n(C)c1=O (stereo not drawn)	-22	5	-8	12	3	0
Cc1ccc(N(Cc2ccccc2)C(=O)c2ccc(S(=O)(=O)N3CCOCC3)cc2)cc1	-3	3	0	1	0	-6
C/C=C(/C)C(=O)O[C@@H]1[C@H](OC(C)=O)c2c(ccc3ccc(=O)oc23)OC1(C)C	19	-10	-1	21	8	-2
SMILES	TAAR1 antagonist	HTR2A ag	M1 antag	CHRM1 PAM	TAAR1 ag	CHRM1 agonist
CCOc1cccc2cc(C(=O)NCc3cccnc3)c(=O)oc12	3	2	8	-5	9	-5
CC(C)c1c(C(=O)N/N=C/c2cccc3ccccc23)nnn1-c1nonc1N	6	2	0	0	1	-3
O=C(O)C1CCC(CNS(=O)(=O)c2ccccc2)CC1 (stereo not drawn)	-2	-6	-23	8	5	0
O=C(NC1CCCC1)[C@@H]1CCCN1C(=O)[C@@H](NC(=O)N1CCOCC1)C1CCCCC1	7	/	/	/	2	/
CC(=O)Nc1sc2c(c1C(c1ccccc1Cl)N1CCN(CCO)CC1)CCCC2 (stereo not drawn)	-16	-7	45*	-26	18	-8
COC(=O)c1ccc(CN2CCC(CO)(Cc3cccc(OC)c3)CC2)cc1	0	6	75*	-28	0	-7
CCOC(=O)Nc1ccc2c(c1)N(C(=O)OCCN(C)C)c1ccccc1CC2	-20	-8	31*!	-26	2	-12
Cc1cccc(S(=O)(=O)N/N=c2\sc3ccccc3n2C)c1	-8	2	-7	8	0	-7
CC(=O)c1cc2c(cc1F)C(C)(C)CCC2(C)C	-20	-3	-5	2	2	-3
Cc1cc(C(=O)COC(=O)c2ccc(CO)cc2)c(C)n1CC1COc2ccccc2O1 (stereo not drawn)	50*	0	12	-9	23	-3
Nc1[nH]c(C(=O)c2ccccc2)c(-c2ccc(Cl)cc2)c1C(=O)c1c[nH]c2cc(F)ccc12	-14	/	/	/	3	/
O=C(NCCCN1CCOCC1)c1ccc2c(c1)N(Cc1c(F)cccc1Cl)C(=O)CS2	0	1	100*	-33	-2	-11
OC(CN1CCCC(C(F)(F)F)C1)c1ccccc1 (stereo not drawn)	7	0	-32	34*	0	2
N#C/C(=C\c1ccc(F)c(Cl)c1)S(=O)(=O)c1ccccn1	-19	5	-17	16	0	-1
O=C1COc2ccc(S(=O)(=O)CCC(=O)N3CCN(c4cccc(Cl)c4)CC3)cc2N1	10	5	8	-3	6	-1
O=C(O)c1ccccc1NC(=O)C1CCN(S(=O)(=O)c2cccc3nsnc23)CC1	-36	3	-14	11	-1	-1
